Four compounds from BindingDB's records for doi:10.1016/j.bmc.2018.05.049 (2018) can be followed below.

This assay concerns the target T1, Sodium- and chloride-dependent GABA transporter 2 (Mus musculus, UniProt P31649).
T1 sequence (P31649 whole entry): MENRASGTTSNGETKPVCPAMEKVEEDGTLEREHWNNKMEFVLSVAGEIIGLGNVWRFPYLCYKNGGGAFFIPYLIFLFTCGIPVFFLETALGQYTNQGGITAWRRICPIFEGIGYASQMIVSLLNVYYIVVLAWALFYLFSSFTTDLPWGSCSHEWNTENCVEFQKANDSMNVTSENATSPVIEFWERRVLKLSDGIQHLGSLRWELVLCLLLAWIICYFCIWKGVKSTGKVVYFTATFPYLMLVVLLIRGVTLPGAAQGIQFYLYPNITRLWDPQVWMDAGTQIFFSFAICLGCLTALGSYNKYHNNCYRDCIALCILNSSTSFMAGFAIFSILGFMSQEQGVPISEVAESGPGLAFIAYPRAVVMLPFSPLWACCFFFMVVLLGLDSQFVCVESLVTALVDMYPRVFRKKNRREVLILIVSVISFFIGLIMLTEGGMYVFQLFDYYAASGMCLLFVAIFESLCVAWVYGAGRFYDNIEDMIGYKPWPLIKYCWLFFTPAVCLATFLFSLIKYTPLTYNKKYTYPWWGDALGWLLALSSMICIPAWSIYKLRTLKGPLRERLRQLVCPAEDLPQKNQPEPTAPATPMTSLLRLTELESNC
The experiment in a line: Inhibition of mouse GAT2 expressed in HEK293 cells assessed as decrease in [3H]GABA uptake preincubated for 25 mins followed by [3H]GABA addition measured after 10 mins by liquid scintillation counting analysis. The essentials:
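[³H]GABA uptake assay in HEK cells expressing the mGAT subtype named in the line, run in triplicate. Potencies are given as pIC₅₀ ± SEM. No SEM is given where only one triplicate measurement was made. Where 100 µM test compound left uptake at or above 50% (pIC₅₀ ≤ 4.00), the percent remaining [³H]GABA uptake at 100 µM is reported instead.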
Consider `COc1ccc(C(CC#CCN2CCCC(C(=O)O)C2)(c2ccc(OC)cc2)c2ccc(OC)cc2)cc1` (centres undefined), for which the IC50 (commonly the midpoint of a concentration-inhibition curve) is 33.9 µM.

With `COc1ccc(C(C#CCN2CCCC(C(=O)O)C2)(c2ccc(OC)cc2)c2ccc3c(c2)OCO3)cc1` (centres undefined), the IC50 came out at 41.7 µM.

Consider `COc1ccc(C(C#CCCN2CCCC(C(=O)O)C2)(c2ccc(OC)cc2)c2ccc(OC)cc2)cc1` (centres undefined), for which the IC50 was 35.5 µM.

Turning to `COc1ccc(C(OCCN2CCCC(C(=O)O)C2)(c2ccc(OC)cc2C)c2ccc(OC)cc2C)cc1` (centres undefined), the IC50 came out at 32.4 µM.
